Measured values from ChEMBL document CHEMBL4251559, “Design, synthesis, and evaluation of NDGA analogues as potential anti-ischemic stroke agents” (Eur J Med Chem, 2018).
The source made the active and inactive calls. No cut-off for these calls is given here.

Key:
[1] = Antioxidant activity assessed as DPPH radical scavenging activity at 20 mg/ml after 30 mins; assay type: functional
In short: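 Samples were 20 mg/mL solutions in ethanol, mixed with 0.15 mM ethanolic DPPH (80 µL sample plus 120 µL DPPH). Mixtures were incubated 30 min at 25 °C and absorbance read at 517 nm. Ethanol plus DPPH served as the control. % scavenging = [1-(Ai-Aj)/Ac]×100. Run in triplicate.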

[2] = tested on: PC-12; assay: Cytoprotective activity against H2O2-induced damage in rat PC12 cells assessed as increase in cell viability at 5 uM preincubated for 1 hr followed by H2O2 challenge measured after 24 hrs by MTT assay; assay type: functional, cell-based
In short: (§1)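 PC12 cells at 5×10^3/well, attached overnight. Pretreated with 5 µM compound for 1 h or 24 h, then 400 µM H2O2 for 24 h. MTT (5 mg/mL) for 4 h at 37 °C, formazan dissolved in DMSO, OD read at 490 nm. Viability given as % of untreated control.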

[3] = molecular target: T1, Nuclear factor erythroid 2-related factor 2 (Rattus norvegicus) (UniProt O54968); assay: Induction of Nrf2 translocation in nucleus of rat PC12 cells at 5 uM after 6 hrs by DAPI staining-based fluorescence microscopic method; assay type: cell-based
T1 sequence (whole entry): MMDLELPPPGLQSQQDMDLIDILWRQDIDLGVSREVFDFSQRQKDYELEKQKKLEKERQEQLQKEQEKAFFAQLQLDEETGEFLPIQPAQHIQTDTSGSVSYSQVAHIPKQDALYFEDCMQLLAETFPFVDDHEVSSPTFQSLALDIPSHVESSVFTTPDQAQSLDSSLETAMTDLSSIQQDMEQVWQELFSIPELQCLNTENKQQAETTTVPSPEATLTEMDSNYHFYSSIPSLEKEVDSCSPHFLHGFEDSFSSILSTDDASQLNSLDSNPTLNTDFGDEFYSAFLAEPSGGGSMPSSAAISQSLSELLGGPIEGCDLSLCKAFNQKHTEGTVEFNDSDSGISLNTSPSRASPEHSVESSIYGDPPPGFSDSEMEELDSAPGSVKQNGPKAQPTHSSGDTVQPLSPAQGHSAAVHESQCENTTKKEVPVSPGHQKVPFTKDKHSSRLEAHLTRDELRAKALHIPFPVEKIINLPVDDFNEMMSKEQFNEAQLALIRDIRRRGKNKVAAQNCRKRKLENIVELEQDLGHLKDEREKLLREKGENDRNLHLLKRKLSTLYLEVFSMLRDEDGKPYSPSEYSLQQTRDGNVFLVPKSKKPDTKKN
In short: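 PC12 cells on coverslips treated with 5 µM compound for 6 h. Fixed in 4% paraformaldehyde (20 min, 4 °C), permeabilised with 1% Triton X-100, blocked with 1% BSA. Anti-Nrf2 (1:300) overnight at 4 °C, then PE-labelled secondary (1:300) 1 h in the dark. DAPI counterstain, imaged by fluorescence microscopy.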

[4] = molecular target: T1, Nuclear factor erythroid 2-related factor 2 (Rattus norvegicus); assay: Induction of Nrf2 translocation in nucleus of rat PC12 cells assessed as upregulation of HO-1 protein expression at 10 uM after 24 hrs by Western blot method; assay type: cell-based
In short: (§2)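 PC12 cells treated 24 h at 2.5, 5 or 10 µM; reference compounds at 10 µM. Lysed in ice-cold RIPA, run on 10% SDS-PAGE and transferred to PVDF. Probed with anti-HO-1 (1:300) and GAPDH (1:1000) overnight at 4 °C, then HRP anti-rabbit IgG 1 h. Mean ± SD, n = 3, one-way ANOVA with Tukey test.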

[5] = tested on: Rattus norvegicus; assay: Antiischemic stroke activity in Sprague-Dawley rat middle cerebral artery occlusion-induced ischemia-reperfusion injury model assessed as decrease in infarct size at 0.2 mg/kg, icv as nanoparticle measured after 72 hrs by TTC staining-based assay; assay type: functional, organism-based
In short: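 Male Sprague-Dawley rats (250-280 g), n = 7 per group. Nanoparticle-loaded drug (0.2 mg/kg) or isovolumetric saline or vehicle (polymer:DMSO:distilled water 50 mg:1 mL:3 mL) given by intracerebroventricular injection 2 h before MCAO. Filament occlusion for 2 h, then 72 h reperfusion. Brain slices stained with TTC at 37 °C for 30 min, photographed, and infarct area quantified by image analysis.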

[6] = tested on: Rattus norvegicus; assay: Antiischemic stroke activity in Sprague-Dawley rat middle cerebral artery occlusion-induced ischemia-reperfusion injury model assessed as decrease in neurological score at 0.2 mg/kg, icv as nanoparticle measured after 72 hrs by Longa's method; assay type: functional, organism-based
In short: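 Male Sprague-Dawley rats (250-280 g), n = 7 per group. Intracerebroventricular injection of nanoparticle formulation 0.2 mg/kg 2 h before MCAO. Vehicle was polymer:DMSO:distilled water (50 mg:1 mL:3 mL). Intraluminal thread (about 1.8 cm) via ECA, 2 h occlusion, then 72 h reperfusion. Neurological deficit scored at 72 h on Longa's 0–4 scale. Mean ± SD, n ≥ 6.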

[7] = tested on: PC-12; assay: Cytoprotective activity against H2O2-induced damage in rat PC12 cells assessed as increase in cell viability at 5 uM preincubated for 24 hrs followed by H2O2 challenge measured after 24 hrs by MTT assay; assay type: functional, cell-based; in short: as §1
[8] = tested on: PC-12; assay: Cytotoxicity against rat PC12 cells assessed as decrease in cell viability at 5 uM after 24 hrs by MTT assay; assay type: cell-based; conditions: pc-12, 24 h
In short: (§3)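 PC12 cells at 5×10^3/well, attached overnight. Exposed to 5 µM compound for 24 h or 72 h without H2O2. MTT 4 h at 37 °C, formazan dissolved in DMSO, OD 490 nm. Viability as % of untreated control.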

[9] = tested on: PC-12; assay: Cytotoxicity against rat PC12 cells assessed as decrease in cell viability at 5 uM after 72 hrs by MTT assay; assay type: cell-based; conditions: pc-12, 72 h; in short: as §3
[10] = tested on: PC-12; assay: Cytoprotective activity against H2O2-induced damage in rat PC12 cells assessed as increase in cell viability preincubated for 1 to 24 hrs followed by H2O2 challenge measured after 24 hrs by MTT assay; assay type: functional, cell-based
In short: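 PC12 cells at 5×10^3/well, attached overnight. Pretreated 1 h or 24 h at 2.5, 5 or 7.5 µM, then 400 µM H2O2 for 24 h. MTT 4 h at 37 °C, DMSO solubilisation, OD 490 nm. Viability as % of control. Mean ± SD, n = 3, one-way ANOVA with Tukey test.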

[11] = tested on: PC-12; assay: Cytoprotective activity against H2O2-induced damage in rat PC12 cells assessed as decrease in MDA levels preincubated for 1 to 24 hrs followed by H2O2 challenge measured after 16 hrs; assay type: functional, cell-based
In short: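 PC12 cells in DMEM with 10% FBS at 37 °C, 5% CO2. Pre-incubated 1 h or 24 h with compound (2.5, 5, 7.5 µM; reference compounds 5 µM), then exposed to 700 µM H2O2 for 16 h. Supernatant taken after centrifugation at 1600 × g for 10 min at 4 °C, and MDA measured with a kit. Mean ± SD, n = 3, one-way ANOVA with Tukey test.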

[12] = tested on: PC-12; assay: Cytoprotective activity against H2O2-induced damage in rat PC12 cells assessed as decrease in ROS accumulation at 5 uM preincubated for 1 to 24 hrs followed by H2O2 challenge measured after 3 hrs by DCFH-DA dye-based flow cytometric method; assay type: functional, cell-based
In short: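 PC12 cells seeded at 3 × 10^5/mL and attached overnight. Pre-incubated 1 h or 24 h with 5 µM compound, then H2O2 for 3 h. Loaded with DCFH-DA at 37 °C for 30 min, detached enzymatically, washed in PBS, filtered and analysed by flow cytometry. Mean ± SD, n = 3.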

[13] = molecular target: T1, Nuclear factor erythroid 2-related factor 2 (Rattus norvegicus); assay: Induction of Nrf2 translocation in nucleus of rat PC12 cells assessed as upregulation of HO-1 protein expression after 24 hrs by Western blot method; assay type: cell-based; in short: as §2
[14] = molecular target: T1, Nuclear factor erythroid 2-related factor 2 (Rattus norvegicus); assay: Induction of Nrf2 translocation in nucleus of rat PC12 cells assessed as upregulation of HO-1 protein expression at 5 uM after 24 hrs by Western blot method

SMILES | Activity [1] | Activity [2] | further results
CCCN1C/C(=C\c2ccc(O)c(O)c2)C(=O)/C(=C/c2ccc(O)c(O)c2)C1 | Active | Active | –
O=C1/C(=C/c2ccc(O)c(O)c2)CN(CCc2ccccc2)C/C1=C\c1ccc(O)c(O)c1 | Active | Active | –
CC(C)(C)c1cc(O)ccc1O | – | – | Activity [3]: Active; Activity [4]: Active
CC1=NN(c2ccccc2)C(=O)C1 | – | – | Activity [5]: Active; Activity [6]: Active
O=C1/C(=C/c2ccc(O)c(O)c2)CN(Cc2ccccc2)C/C1=C\c1ccc(O)c(O)c1 | Active | Active | –
O=C1C(=Cc2ccc(O)c(O)c2)CCC/C1=C\c1ccc(O)c(O)c1 | Active | Active | –
O=C1/C(=C/c2ccc(O)c(O)c2)CNC/C1=C\c1ccc(O)c(O)c1 | Active | Active | Activity [7]: Active; Activity [8]: Non-Toxic; Activity [9]: Toxic
C[C@H](Cc1ccc(O)c(O)c1)[C@@H](C)Cc1ccc(O)c(O)c1 | Active | Active | Activity [3]: Active; Activity [4]: Active
O=C1/C(=C/c2ccc(O)c(O)c2)CN(C2CC2)C/C1=C\c1ccc(O)c(O)c1 | Active | Active | –
O=C1/C(=C/c2ccc(O)c(O)c2)CSC/C1=C\c1ccc(O)c(O)c1 | Active | Active | –
O=C1/C(=C/c2ccc(O)c(O)c2)CN(C(=O)OCc2ccccc2)C/C1=C\c1ccc(O)c(O)c1 | Active | Active | –
CN1C/C(=C\c2ccc(O)c(O)c2)C(=O)/C(=C/c2ccc(O)c(O)c2)C1 | Active | Active | –
O=C1/C(=C/c2ccc(O)c(O)c2)COC/C1=C\c1ccc(O)c(O)c1 | Active | Active | Activity [7]: Active; Activity [8]: Non-Toxic; Activity [9]: Toxic
O=C1C(=Cc2ccc(O)c(O)c2)CC/C1=C\c1ccc(O)c(O)c1 | Active | Active | Activity [7]: Active; Activity [8]: Non-Toxic; Activity [9]: Toxic; Activity [10]: Dose-dependent effect; Activity [11]: Dose-dependent effect; Activity [12]: Active; Activity [3]: Active; Activity [13]: Dose-dependent effect; Activity [5]: Active; Activity [6]: Active; Activity [14]: inactive
CCOC(=O)N1C/C(=C\c2ccc(O)c(O)c2)C(=O)/C(=C/c2ccc(O)c(O)c2)C1 | Active | Active | –
